ABCB6 inh MLPCN = blocks the human ABCB6 transporter; Q9NP58; K562-ABCB6 porphyrin accumulation, flow cytometry, 1 h; stronger effect = lower value; fluorescence ratio to DMSO, % at 10 µM; hit rate 0.19% among 360,000; AID 602162;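 active means fluorescence ratio to DMSO below 75%, the collection mean minus 3 SD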;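 further: signal is porphyrin accumulated inside mitochondria; 100% equals median channel fluorescence of DMSO control wells; lower ratio means ABCB6 inhibition with less porphyrin fluorescence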
Exocytosis inh = lytic granule exocytosis inhibition. TALL-104 LAMP-1 surface exposure, flow cytometry; cells stimulated with thapsigargin and PMA. inhibition, % at 10 µM. hit rate 0.66% among 360,000. AID 651702;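 active means inhibition above about 55%, limit read from the data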
VLA-4 inh = inhibition in a human VLA-4 binding assay | P13612 | VLA-4 expressing cells, ligand binding flow cytometry | inhibition, % (about 7 µM as worked out from the volumes in the protocol) | hit rate 0.2% among 330,000 | AID 2557; in the data active means inhibition above about 50%
MT1-MMP act inh = MT1-MMP (human) activation inhibition; P50281; HT1080 RFP-PRO-GFP cells, GFP/RFP ratio fluorescence, overnight; percent of plate control window, DMSO zero; GFP/RFP ratio change, % at 20 µM; hit rate 0.061% among 360,000; AID 651647;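 active means GFP/RFP ratio change of at least 30% with cell ATP level not reduced by more than half and red fluorescence within 50% of control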
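Test system: HT1080 RFP-PRO-GFP cells; Benchmarks: DMSO and RFP-L50D-GFP cell wells; Timing: cells overnight before dosing, compound overnight, 37 °C, 5% CO2; Compound: one 20 µM compound dose with 1% DMSO; Read-out: GFP/RFP fluorescence ratio.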
DAGLB inh = blocks human DAGLB lipase activity; AID 504411; hit rate 0.059% among 340,000; Q8NCG7; HEK293T DAGLB membrane lysate, EnzChek fluorogenic substrate; inhibition, % at 5.17 µM; in the data active means inhibition above about 34%;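 further: 0% = enzyme with vehicle and 100% = wells lacking enzyme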
FGF22 binding = binders of recombinant human FGF22 by thermal shift. Q9HCT0. SYPRO orange fluorescence; percent of sucrose octasulfate shift, DMSO zero. activity (Tm shift, normalised), % at 9.99 µM. hit rate 1.5% among 340,000;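 active means mean Tm shift, scaled 0 neutral to 100 positive control, at about 1.3% or above, every replicate too, limit read from the data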
* marks the source's active call; other numbers are inactive results; i = inactive; nt = no result given. Sampled rows, rich in hits. Any-hit rate of the full collection: about 2%.

SMILES | ABCB6 inh MLPCN | Exocytosis inh | VLA-4 inh | MT1-MMP act inh | DAGLB inh | FGF22 binding
Cc1nn(-c2ccccc2)c(Cl)c1/C=N/Nc1nc2ccccc2n1C | 101 | 90* | 12 | 7 | 1 | 0
Cc1ccc(-c2nc(CS(=O)CC(=O)NCCN3CCCC3)c(C)o2)cc1 (centres undefined) | 100 | 8 | 20 | 2 | 2 | 0
CC(=O)Nc1cccc(-c2cc(NC(C)=O)c3ncc(-c4cccc(C(C)=O)c4)n3c2)c1 | 98 | -4 | nt | -7 | nt | 43*
CN(C)S(=O)(=O)c1ccc(Cl)c(NC(=O)COC(=O)CN2C(=O)C3CCCCC3C2=O)c1 (centres undefined) | 94 | 1 | 10 | -4 | -1 | 43*
COc1ccc(CC(=O)NNC(=O)CCC(=O)Nc2cc(C)ccc2C)cc1 | 103 | -2 | 5 | 2 | 4 | 44*
Cn1c(CN2CCN(C(=O)c3ccccc3Cl)CC2)nc2cc([N+](=O)[O-])ccc21 | 103 | 0 | 10 | 3 | -5 | 44*
COc1ccc(S(=O)(=O)N(C)C[C@@H]2OCCCC[C@@H](C)Oc3ccc(NS(=O)(=O)c4ccc(C)cc4)cc3C(=O)N([C@H](C)CO)C[C@@H]2C)cc1 | nt | nt | nt | nt | nt | 0
O=C(Cn1cnc2ccccc2c1=O)NCC(=O)N1CCOCC1 | 102 | -1 | 7 | 3 | -1 | 0
CN1C(=O)c2cc(NC(=O)Cc3cccs3)ccc2OC[C@H]2O[C@@H](CC(=O)NCC3CC3)CC[C@@H]21 | nt | nt | nt | nt | nt | 0
COc1cc(CN(C)C)cc(C=O)c1O | 94 | -3 | 4 | 2 | 2 | nt
CCC(=O)Nc1ccc2c(c1)OC[C@H](C)N(C(=O)c1cccnc1)C[C@@H](C)[C@@H](OC)CN(C)C2=O | nt | nt | nt | nt | nt | 0
Cn1cc([N+](=O)[O-])c(C(=O)Nc2ccc(-c3nc4ccccc4[nH]3)cc2)n1 | 98 | 2 | 5 | 2 | 1 | 0
Cc1ccc(S(=O)(=O)Nc2ccc3c(c2)C(=O)N([C@@H](C)CO)C[C@@H](C)[C@@H](CN(C)Cc2ccccc2)OCCCC[C@@H](C)O3)cc1 | nt | nt | nt | nt | nt | 0
COc1ccc(CC(=O)NNC(=O)c2ccc(Br)s2)cc1OC | 109 | 20 | 0 | -1 | 2 | 43*
C[C@H]1CN([C@@H](C)CO)C(=O)c2cc(C3=CCCC3)cnc2O[C@@H]1CN(C)C(=O)CN(C)C | nt | nt | nt | nt | nt | 0
CC(C)(C)c1ccc(S(=O)(=O)NC(=O)C2(C)CCN2C(=O)C2(c3ccccc3)CC2)cc1 (centres undefined) | 95 | -5 | nt | -4 | nt | 0
Cc1ccc(OCC(=O)N/N=C\c2ccc(O)c([N+](=O)[O-])c2)c([N+](=O)[O-])c1 | 106 | -2 | -6 | 6 | 5 | 0
O=C(O)c1cccc(NC(=O)c2cccc(S(=O)(=O)N3CCc4ccccc43)c2)c1 | 104 | -2 | 4 | 0 | 3 | 0
CCOC(=O)c1ccc(NC(=O)CSc2nc3sc(C(=O)O)c(C)c3c(=O)[nH]2)cc1 | 99 | -4 | 13 | 6 | -1 | 43*
CCCC[n+]1c(C)sc2ccc(C)cc21 | 104 | -2 | 5 | -2 | 1 | 43*
COc1ccc(S(=O)(=O)NC(C)C(=O)NCc2ccncc2)cc1C (centres undefined) | 103 | 22 | 11 | 2 | 2 | 0
Cc1c(C(=O)NCCCN2CCOCC2)oc2ccc(S(=O)(=O)N3CCOCC3)cc12 | 101 | 0 | 8 | -1 | -1 | 43*
COc1ccccc1CNC(=O)C1CCN(S(=O)(=O)c2ccc(-n3cnnn3)cc2)CC1 | 94 | -7 | -10 | -2 | -1 | 0
COc1ccc2c3c(n(C)c2c1)[C@@H](CO)N(C(=O)Nc1ccc(F)cc1)CC31CCN(Cc2ccccc2F)CC1 | nt | nt | nt | nt | nt | 0
CCN(CC)C(=O)CSc1nc2c(c(-c3cccnc3)c1C#N)CCCC2 | 106 | 1 | 14 | -3 | 2 | 43*
SMILES | ABCB6 inh MLPCN | Exocytosis inh | VLA-4 inh | MT1-MMP act inh | DAGLB inh | FGF22 binding
Cc1ccc(S(=O)(=O)C2(C(=O)Nc3ccc(F)cc3)CC2)cc1 | 100 | 0 | 17 | -1 | -1 | nt
CCOC(=O)c1sc(NC(=O)CCN2C(=O)c3ccccc3C2=O)c(C(=O)OCC)c1C | 97 | 0 | 6 | -6 | -3 | 0
CCOC(=O)Cc1csc(NC(=O)CCc2ccccc2)n1 | 97 | -8 | 10 | 2 | -1 | 0
Nc1ccc2c(c1)C(=O)c1cc(N)c(Cl)cc1-2 | 98 | 2 | nt | 4 | 16 | 43*
Clc1ccc2c(N/N=C/c3cccc(Br)c3)ccnc2c1 | 95 | 74* | -12 | 9 | -5 | 0
CC(O)[C@H]1CC[C@H]2[C@@H]3CC[C@H]4C[C@@H](O)CC[C@]4(C)[C@H]3/C(=N/O)C[C@]12C (some centres undefined) | 97 | 82* | 12 | 2 | 5 | 0
CCOC(=O)C1(CC2CC2)CCN(C(=O)c2cc(C)nc3ccc(CC)cc23)CC1 | 93 | -4 | -4 | 1 | -2 | 44*
Cc1[nH]c2ccccc2c1/C=N/NC(=O)c1cccc(S(=O)(=O)Nc2cccc(C(F)(F)F)c2)c1 | 102 | -1 | 16 | -2 | 1 | 43*
CCOc1ccc(/C=C2/SC(=S)N(C(C(=O)O)c3ccccc3)C2=O)cc1OCC (centres undefined) | 95 | 4 | nt | 1 | 2 | 7.5*
Cc1ccc(O)c(N=Cc2cc(Cc3ccccc3)cc([N+](=O)[O-])c2O)c1 | 104 | 1 | nt | -1 | 23 | 43*
O=C(CSc1nc2ccccc2o1)Nc1nc2ccccc2s1 | 100 | 0 | 1 | -6 | -3 | nt
Nc1c(Cl)cnc(C(Cl)(Cl)Cl)c1Cl | 102 | -2 | -1 | -2 | -4 | 43*
CC(CN1CCN(Cc2ccccc2)CC1)c1ccccc1 (centres undefined) | 101 | 61* | 4 | 3 | -4 | 0
CC1CC(C)CN(CCCNC(=O)c2ccc3nc(N4CCCCC4)sc3c2)C1 (centres undefined) | 102 | -5 | 40 | -1 | -5 | 0
CCCCNC(=O)c1ccc2nc(-c3ccco3)c(-c3ccco3)nc2c1 | 100 | 0 | -4 | 1 | 6 | 0
CCN1/C(=C2\C(=O)N(C)C(=S)N2C)C=Cc2ccccc21 | 103 | 11 | 11 | 4 | 4 | 43*
O=C(CN1CCCC1)OCCCc1ccccc1 | 99 | -2 | 5 | 1 | 0 | 44*
CCN(Cc1ccccc1)C(=O)CSc1ccccc1C(=O)O | 106 | 0 | -3 | -7 | 2 | 42
CCOc1ccccc1C(=O)N[C@H](C(=O)NCc1ccccc1)C(C)C | 98 | 7 | -66 | 0 | 1 | 43*
Cc1csc(SCC(=O)Nc2ccccc2C)n1 | 101 | 7 | 15 | -2 | -5 | 0
CCCOc1ccc(N2C(=O)CC(N3CCOCC3)C2=O)cc1 (centres undefined) | 98 | 1 | 6 | -5 | 2 | nt
CN1c2ccc(-c3cccc(F)c3)cc2[C@@H]2[C@@H](CCN2C(=O)CC2CC2)[C@@H]1CO | nt | nt | nt | nt | nt | 0
Cc1cc(C)nc(NC(=NCCc2c[nH]c3ccccc23)NC(=O)c2ccco2)n1 | 97 | 95* | 0 | 2 | 4 | nt

Bioassay records as filed in PubChem BioAssay.
